Measurements taken from ChEMBL document CHEMBL1139136, “Synthesis of novel diaryl ethers and their evaluation as antimitotic agents” (Bioorg Med Chem Lett, 2007).
pIC50: −log10 of the molar value. Calls of active or inactive are those of the source. The calls are words filed in the database; no cut-off is given here.

Tests used:
HL-60 = experiment: Antiproliferative activity against human HL60 cells; format: functional, cell-based
Procedure, shortened: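 Human myeloid leukemia HL-60 cells; antiproliferative IC50 (µM) by a previously described protocol, each series repeated independently at least two to three times.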

Tubulin (Homo sapiens) [1] = molecular target: T1, Tubulin (Homo sapiens) (UniProt P68371+Q9H4B7+P0DPH7+P68366+Q13509+Q71U36+P04350+Q3ZCM7+P07437+P68363+Q9BQE3+Q6PEY2+Q13885+Q9BVA1+Q9BUF5); experiment: Inhibition of tubulin polymerization at 10 ug/ml; format: protein-complex assay
Procedure, shortened: (§1)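 Kit-based tubulin assembly assay with compounds dissolved in DMSO. All components go into wells held at 0 °C and a baseline is set at 340 nm. Assembly is read at 0 °C and then at 37 °C. Results are percent inhibition against a vehicle control at each tested concentration.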

Tubulin (Homo sapiens) [2] = molecular target: T1, Tubulin (Homo sapiens); experiment: Inhibition of tubulin polymerization at 3 ug/ml; format: protein-complex assay; procedure, shortened: as §1
Tubulin (Homo sapiens) [3] = molecular target: T1, Tubulin (Homo sapiens); experiment: Inhibition of tubulin polymerization at 1 ug/ml; format: protein-complex assay; procedure, shortened: as §1
Tubulin (Homo sapiens) [4] = molecular target: T1, Tubulin (Homo sapiens); experiment: Inhibition of tubulin polymerization at 20 ug/ml; format: protein-complex assay

Compound	pIC50 (HL-60)	other results
CCOC(=O)c1ccc(Oc2ccc(C#N)cc2)cc1	< 4.70	
CCOC(=O)c1ccc(Oc2ccc(Cl)cc2)cc1	< 4.70	
COC(=O)c1ccc(Oc2ccc(OC)c(OC)c2)c(N)c1	< 4.70	
COC(=O)c1ccc(Oc2ccc(OC)c(OC)c2)c([N+](=O)[O-])c1	< 4.70	
CCOC(=O)c1ccc(Oc2ccc(N(C)C)cc2)cc1O	< 4.52	
CCOC(=O)c1ccc(Oc2ccc(F)c(F)c2)cc1O	< 4.52	
COc1cccc(OC)c1Oc1ccc(C#N)cc1	< 4.70	
CCOC(=O)c1ccc(Oc2ccc(OC)cc2)cc1O	< 4.52	
COc1ccc(S(=O)(=O)Nc2cccnc2Nc2ccc(O)cc2)cc1 [ABT-751]	6.47	inhibition (Tubulin (Homo sapiens) [2]): 74.6%; inhibition (Tubulin (Homo sapiens) [1]): 96.3%; inhibition (Tubulin (Homo sapiens) [3]): 40%
COC(=O)c1cccc(Oc2ccc(C#N)cc2)c1	< 4.70	
CCOC(=O)c1ccc(Oc2ccc(OC)cc2)cc1	< 4.70	
CCOC(=O)c1ccc(Oc2ccc(OC)c(OC)c2)cc1O	5.82	inhibition (Tubulin (Homo sapiens) [1]): 5.5%; inhibition (Tubulin (Homo sapiens) [4]): 13.3%
COC(=O)c1ccc(Oc2ccc(OC)c(OC)c2)c(I)c1	5.25	Activity (Tubulin (Homo sapiens) [1]): inactive
COc1cccc(OC)c1Oc1ccc(N(C)C)cc1	4.94	inhibition (Tubulin (Homo sapiens) [1]): 12.5%
CCOC(=O)c1ccc(Oc2ccc(N(C)C)cc2)cc1	< 4.70	

More lines, main results first:

pIC50 (HL-60)	Compound	other results
4.69	COc1ccc(Oc2ccc(C(=O)NCCc3ccccc3)cc2)cc1F	
5.46	CCOC(=O)c1ccc(Oc2ccc(OC)c(F)c2)cc1	inhibition (Tubulin (Homo sapiens) [1]): 12.5%
< 4.70	COC(=O)c1cccc(Oc2ccc(OC)cc2)c1	
< 4.70	COC(=O)c1ccc(Oc2ccc(OC)cc2)c([N+](=O)[O-])c1	
< 4.70	CCOC(=O)c1ccc(Oc2ccc(OC)c(OC)c2)cc1	
< 4.52	CCOC(=O)c1ccc(Oc2ccc(F)c(F)c2)cc1	
< 4.70	COC(=O)c1cccc(Oc2ccc(N(C)C)cc2)c1	
< 4.70	COC(=O)c1cccc(Oc2ccc(OC)c(F)c2)c1	
< 4.70	COC(=O)c1ccc(Oc2ccc(OC)cc2)c(N)c1	
4.85	COc1ccc(Oc2ccc(C(=O)NC3CC3)cc2)cc1F	inhibition (Tubulin (Homo sapiens) [1]): 8.7%
< 4.70	COc1ccc(Oc2c(OC)cccc2OC)cc1F	
< 4.52	COc1ccc(Oc2ccc(C(=O)N(C)OC)cc2)cc1F	
< 4.52	CCOC(=O)c1ccc(Oc2ccc(OC)c(F)c2)cc1O	
< 4.52	COc1ccc(Oc2ccc(C(=O)O)cc2)cc1F	
< 4.70	COC(=O)c1ccc(Oc2ccc(OC)cc2)c(I)c1	
